The target of test [1] is T1, Gamma-aminobutyric acid receptor subunit alpha-4/beta-3/gamma-2 (Rattus norvegicus) (UniProt P18508+P28471+P63079). Put plainly: Modulation of rat eGFP-fused GABA-A receptor alpha4beta3gamma2 expressed in HEK293 cells at <=1 uM in presence of GABA by patch-clamp assay relative to control. The test is classed as cell-based.
Test [2] deals with T2, Gamma-aminobutyric acid receptor subunit alpha-1/beta-3 (Rattus norvegicus) (UniProt P62813+P63079). Put plainly: Agonist activity at rat […] GABA-A receptor alpha1beta3 expressed in HEK293 cells assessed as ratio of I0 to GABA Imax at 10 uM in absence of GABA by patch-clamp assay. In kind it is cell-based. A digest of the protocol:
(§1)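 Whole-cell patch clamp on single fluorescent HEK 293 cells 48 h after transient co-transfection with rat subunit cDNAs plus eGFP. Extracellular solution 135 mM NaCl, 5.3 mM KCl, 2 mM CaCl2, 2 mM MgSO4, 10 mM HEPES pH 7.4, perfused 3 mL/min. Compound at 10 µM without GABA. Current expressed relative to 1 mM GABA at the same receptor (I0/Imax GABA), mean ± S.D. of n experiments.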

Test [3] deals with T3, Gamma-aminobutyric acid receptor subunit alpha-6/beta-3/gamma-2 (Rattus norvegicus) (UniProt P18508+P30191+P63079). Put plainly: Modulation of rat […] GABA-A receptor alpha6beta3gamma2 expressed in HEK293 cells up to 10 uM in presence of GABA by patch-clamp assay relative to control. In kind it is cell-based. Put shortly: (§2)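 Rat GABA-A subunits were transiently co-transfected with eGFP into HEK293 cells on coverslips. Fluorescent cells were recorded by whole-cell patch clamp 48 h later; bath pH 7.4, KCl/KOH pipette pH 7.2. Compound was applied at increasing concentrations up to 10 µM with the receptor-specific GABA EC20. Peak currents were fitted logistically for EC50, Hill and % modulation, as mean ± S.E.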

Test [4] concerns the target Gamma-aminobutyric acid receptor subunit alpha-1/beta-3/delta (Rattus norvegicus, UniProt P18506+P62813+P63079). Put plainly: Modulation of rat […] GABA-A receptor alpha1beta3delta expressed in HEK293 cells in presence of GABA by patch-clamp assay. The test is classed as cell-based. Put shortly: as §2
Test [5] addresses T1, Gamma-aminobutyric acid receptor subunit alpha-4/beta-3/gamma-2 (Rattus norvegicus). Put plainly: Displacement of [3H]EBOB from rat GABA-A receptor alpha4beta3gamma2 expressed in HEK293 cell membranes up to 10 uM after 90 mins by liquid scintillation counting analysis relative to control. A digest of the protocol:
(§3)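 Crude membranes from HEK 293 cells transiently Ca-phosphate-transfected with rat subunit cDNAs, harvested at 48 h. Membranes (150-200 µg protein) incubated with 3 nM [3H]EBOB in 50 mM Tris/citrate pH 7.3 plus 0.2 M NaCl. Compound up to 10 µM, final DMSO 0.1%, no GABA, 90 min at 21 °C. Bound radioligand collected by GF/C filtration and counted by scintillation.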

Test [6] concerns the target Gamma-aminobutyric acid receptor subunit alpha-1/beta-3/delta (Rattus norvegicus) (UniProt P18506+P62813+P63079). Put plainly: Modulation of rat […] GABA-A receptor alpha1beta3delta expressed in HEK293 cells up to 10 uM in presence of GABA by patch-clamp assay relative to control. The test is classed as cell-based. Put shortly:
as §2

Test [7] addresses T3, Gamma-aminobutyric acid receptor subunit alpha-6/beta-3/gamma-2 (Rattus norvegicus). Put plainly: Agonist activity at rat […] GABA-A receptor alpha6beta3gamma2 expressed in HEK293 cells assessed as ratio of I0 to GABA Imax at 10 uM in absence of GABA by patch-clamp assay. The test is classed as cell-based. A digest of the protocol:
as §1

The target in test [8] is T4, Gamma-aminobutyric acid receptor subunit alpha-4/beta-3/delta (Rattus norvegicus) (UniProt P18506+P28471+P63079). Put plainly: Displacement of [3H]EBOB from rat GABA-A receptor alpha4beta3delta expressed in HEK293 cell membranes up to 10 uM after 90 mins by liquid scintillation counting analysis relative to control. A digest of the protocol: as §3
Test [9] addresses GABA A receptor alpha-6/beta-2/gamma-2 (Rattus norvegicus) (UniProt P18508+P30191+P63138). Description: Displacement of [3H]EBOB from rat GABA-A receptor alpha6beta2gamma2 expressed in HEK293 cell membranes up to 10 uM after 90 mins by liquid scintillation counting analysis relative to control. A digest of the protocol:
as §3

The target in test [10] is Gamma-aminobutyric acid receptor subunit alpha-4/beta-3 (Rattus norvegicus) (UniProt P28471+P63079). Description: Agonist activity at rat […] GABA-A receptor alpha4beta3 expressed in HEK293 cells assessed as ratio of I0 to GABA Imax at 10 uM in absence of GABA by patch-clamp assay. In kind it is cell-based. Put shortly:
as §1

Test [11] concerns the target Gamma-aminobutyric acid receptor subunit alpha-6/beta-2 (Rattus norvegicus) (UniProt P30191+P63138). Put plainly: Displacement of [3H]EBOB from rat GABA-A receptor alpha6beta2 expressed in HEK293 cell membranes up to 10 uM after 90 mins by liquid scintillation counting analysis relative to control. Put shortly: as §3
For test [12], the target named is T2, Gamma-aminobutyric acid receptor subunit alpha-1/beta-3 (Rattus norvegicus). Description: Displacement of [3H]EBOB from rat GABA-A receptor alpha1beta3 expressed in HEK293 cell membranes at 10 uM after 90 mins by liquid scintillation counting analysis relative to control. Put shortly:
as §3

Test [13] addresses T3, Gamma-aminobutyric acid receptor subunit alpha-6/beta-3/gamma-2 (Rattus norvegicus). Put plainly: Displacement of [3H]EBOB from rat GABA-A receptor alpha6beta3gamma2 expressed in HEK293 cell membranes after 90 mins in presence of GABA by liquid scintillation counting analysis.
The target in test [14] is T4, Gamma-aminobutyric acid receptor subunit alpha-4/beta-3/delta (Rattus norvegicus). Description: Agonist activity at rat […] GABA-A receptor alpha4beta3delta expressed in HEK293 cells assessed as ratio of I0 to GABA Imax at 10 uM in absence of GABA by patch-clamp assay. In kind it is cell-based. Put shortly: as §1
Test [15] has as its target T1, Gamma-aminobutyric acid receptor subunit alpha-4/beta-3/gamma-2 (Rattus norvegicus). Description: Agonist activity at rat […] GABA-A receptor alpha4beta3gamma2 expressed in HEK293 cells assessed as ratio of I0 to GABA Imax at 10 uM in absence of GABA by patch-clamp assay. In kind it is cell-based. Put shortly:
as §1

The target in test [16] is Gamma-aminobutyric acid receptor subunit alpha-1/beta-3/gamma-2 (Rattus norvegicus, UniProt P18508+P62813+P63079). Description: Modulation of rat […] GABA-A receptor alpha1beta3gamma2 expressed in HEK293 cells in presence of GABA by patch-clamp assay. In kind it is cell-based. A digest of the protocol:
as §2

Active and inactive are the calls of the source. No cut-off for these calls is given here.

Gamma-aminobutyric acid receptor subunit alpha-1/beta-3/gamma-2, sequence (P18508 whole entry): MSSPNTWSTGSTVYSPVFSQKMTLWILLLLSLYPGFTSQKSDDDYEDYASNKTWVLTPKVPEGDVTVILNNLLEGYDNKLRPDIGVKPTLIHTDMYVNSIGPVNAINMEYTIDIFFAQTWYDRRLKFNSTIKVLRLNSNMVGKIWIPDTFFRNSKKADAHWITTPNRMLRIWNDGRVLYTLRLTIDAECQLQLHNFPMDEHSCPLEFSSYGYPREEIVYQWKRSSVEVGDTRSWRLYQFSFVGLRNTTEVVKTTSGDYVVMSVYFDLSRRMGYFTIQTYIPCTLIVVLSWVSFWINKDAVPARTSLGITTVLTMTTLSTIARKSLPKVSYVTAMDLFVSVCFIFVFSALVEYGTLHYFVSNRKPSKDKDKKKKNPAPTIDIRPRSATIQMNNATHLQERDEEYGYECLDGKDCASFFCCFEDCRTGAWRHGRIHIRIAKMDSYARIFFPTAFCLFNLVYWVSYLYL
Gamma-aminobutyric acid receptor subunit alpha-1/beta-3/gamma-2, sequence (P62813 whole entry): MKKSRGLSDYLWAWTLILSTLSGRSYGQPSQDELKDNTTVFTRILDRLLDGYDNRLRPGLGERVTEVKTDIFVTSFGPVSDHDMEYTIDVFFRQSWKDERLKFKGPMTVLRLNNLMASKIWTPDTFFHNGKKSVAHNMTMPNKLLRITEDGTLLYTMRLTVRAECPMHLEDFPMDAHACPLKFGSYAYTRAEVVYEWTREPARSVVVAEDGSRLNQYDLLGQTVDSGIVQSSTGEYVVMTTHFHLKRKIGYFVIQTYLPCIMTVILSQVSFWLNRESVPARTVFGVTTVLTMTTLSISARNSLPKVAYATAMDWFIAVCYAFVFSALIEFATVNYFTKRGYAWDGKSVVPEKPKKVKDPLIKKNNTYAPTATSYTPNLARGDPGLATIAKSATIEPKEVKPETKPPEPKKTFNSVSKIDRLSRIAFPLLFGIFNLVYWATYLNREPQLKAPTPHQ
Gamma-aminobutyric acid receptor subunit alpha-1/beta-3/gamma-2, sequence (P63079 whole entry): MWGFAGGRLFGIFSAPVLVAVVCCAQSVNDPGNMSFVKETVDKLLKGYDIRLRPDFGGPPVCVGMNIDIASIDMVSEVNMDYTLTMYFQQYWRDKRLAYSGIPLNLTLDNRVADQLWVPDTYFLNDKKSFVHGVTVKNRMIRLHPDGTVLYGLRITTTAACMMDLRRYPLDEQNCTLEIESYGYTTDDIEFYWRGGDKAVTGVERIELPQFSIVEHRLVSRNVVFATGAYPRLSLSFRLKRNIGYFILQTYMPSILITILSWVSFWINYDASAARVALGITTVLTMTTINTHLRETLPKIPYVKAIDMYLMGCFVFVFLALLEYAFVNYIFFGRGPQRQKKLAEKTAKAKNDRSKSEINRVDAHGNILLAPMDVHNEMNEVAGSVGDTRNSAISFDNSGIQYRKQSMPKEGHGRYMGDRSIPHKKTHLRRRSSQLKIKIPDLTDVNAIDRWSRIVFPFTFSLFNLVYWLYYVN
Gamma-aminobutyric acid receptor subunit alpha-1/beta-3/delta, sequence (P18506 whole entry): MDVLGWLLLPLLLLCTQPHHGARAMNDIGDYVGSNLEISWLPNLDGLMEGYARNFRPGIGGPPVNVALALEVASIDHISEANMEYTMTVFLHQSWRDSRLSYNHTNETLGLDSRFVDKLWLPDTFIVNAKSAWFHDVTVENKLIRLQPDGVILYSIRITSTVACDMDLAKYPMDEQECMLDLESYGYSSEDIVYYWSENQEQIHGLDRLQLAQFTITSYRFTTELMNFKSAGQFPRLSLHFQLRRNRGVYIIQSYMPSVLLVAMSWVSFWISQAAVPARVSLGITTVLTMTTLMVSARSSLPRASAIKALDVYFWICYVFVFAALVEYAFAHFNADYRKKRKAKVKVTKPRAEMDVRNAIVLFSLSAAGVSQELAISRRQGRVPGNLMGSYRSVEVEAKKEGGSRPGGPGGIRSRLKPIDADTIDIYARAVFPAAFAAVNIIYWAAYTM
Gamma-aminobutyric acid receptor subunit alpha-1/beta-3/delta, sequence (P62813 whole entry): as the sequence (P62813 whole entry) above
Gamma-aminobutyric acid receptor subunit alpha-1/beta-3/delta, sequence (P63079 whole entry): as the sequence (P63079 whole entry) above

As for `O=C(Nc1c(-c2cccs2)nc2c(Br)cc(Br)cn12)c1ccc(Cl)cc1`, in test [1], the result was inactive. In addition, the Ratio in test [2] came to 0.074; in test [7] it was 1.12; in [10], 0.124; in test [14], 1.61; in [15], 0.163. Further, the Activity is 157% in test [3] and 201% in test [6]. In addition, the values for the EC50 in test [4] and in test [16] were 100 nM and 2010 nM, respectively. The Imax turned out to be 67% in test [5]; 61% in [8]; 89% in test [9]; 93% in test [11]; 25% in [12]; 93% in [13].

The values are drawn from ChEMBL document CHEMBL4190374, “Structure-Function Evaluation of Imidazopyridine Derivatives Selective for δ-Subunit-Containing γ-Aminobutyric Acid Type A (GABAA) Receptors” (J Med Chem, 2018).
